In ChEMBL document CHEMBL4706591, “Diphenyl triazine hybrids inhibit α-synuclein fibrillogenesis: Design, synthesis and in vitro efficacy studies” (Eur J Med Chem, 2020):
Active and inactive are the calls of the source. No cut-off for these calls is given here.

How the values were obtained:
[1] = biological target: Alpha-synuclein (Homo sapiens) (UniProt P37840); assay: Inhibition of recombinant alpha-synuclein (unknown origin) aggregation expressed in Escherichia coli BL21 (DE3) cells at 1:1 compound-protein molar ratio measured for every 30 mins in presence of ThT by spectrofluorometry
Summary of the method: (§1)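 Recombinant α-syn from E. coli BL21(DE3), extracted by osmotic shock, purified on DEAE-Sepharose with 50–500 mM NaCl gradient. Run at 37 °C; Ex 440/Em 485 nm read every 30 min after 30 s orbital shaking, until plateau. Four wells each. Each well fitted to a sigmoid giving t1/2, kapp = 1/τ, and tlag from lag/elongation intercept, then averaged; Student's t-test.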

[2] = Aggregation property of the compound assessed as change in ThT fluorescence in presence of Thioflavin T; format: physicochemical; details: 336 h; time 2 weeks
Summary of the method: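 Compound alone incubated with ThT without α-syn for over 2 weeks; ThT fluorescence monitored to exclude self-aggregation interference.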

[3] = biological target: Alpha-synuclein (Homo sapiens) (UniProt P37840); assay: Inhibition of recombinant alpha-synuclein (unknown origin) aggregation expressed in Escherichia coli BL21 (DE3) cells assessed as elongation phase time at 1:1 compound-protein molar ratio measured for every 30 mins in presence of ThT by spectrofluorometry (reference value: 31.2 +/- 0.6 hrs); details: dose 70.0 µM; summary of the method: as §1
[4] = biological target: Alpha-synuclein (Homo sapiens) (UniProt P37840); assay: Inhibition of recombinant alpha-synuclein (unknown origin) aggregation expressed in Escherichia coli BL21 (DE3) cells assessed as lag time at 1:1 compound-protein molar ratio measured for every 30 mins in presence of ThT by spectrofluorometry (reference value: 15.1 +/- 0.9 hrs); summary of the method: as §1
[5] = biological target: Alpha-synuclein (Homo sapiens) (UniProt P37840); assay: Inhibition of recombinant alpha-synuclein (unknown origin) aggregation expressed in Escherichia coli BL21 (DE3) cells assessed as apparent elongation rate constant at 1:1 compound-protein molar ratio measured for every 30 mins in presence of ThT by spectrofluorometry (reference value: 108.7 +/- 1.8 10^-3/hr); summary of the method: as §1
[6] = Solubility of the compound in sodium phosphate buffer at pH 7.4; format: physicochemical
[7] = biological target: Alpha-synuclein (Homo sapiens) (UniProt P37840); assay: Inhibition of recombinant alpha-synuclein (unknown origin) aggregation expressed in Escherichia coli BL21 (DE3) cells assessed as final plateau fluorescence at 1:1 compound-protein molar ratio measured for every 30 mins in presence of ThT by spectrofluorometry relative to control; summary of the method: as §1
[8] = biological target: Alpha-synuclein (Homo sapiens) (UniProt P37840); assay: Inhibition of recombinant alpha-synuclein (unknown origin) aggregation expressed in Escherichia coli BL21 (DE3) cells assessed as reduction in fluorescent labeled aggregates at 20 uM incubated for >=66 hrs by ThT dye based inverted fluorescence microscopic analysis; details: time hrs >=66
Summary of the method: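 After the ThT kinetic run (about 66 h), 10 µL of control or compound-incubated α-syn mixed with 20 µM ThT was placed on a glass slide under a coverslip. Imaged on an inverted fluorescence microscope, FITC filter, 100× oil objective, with constant laser power and intensity.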

[9] = biological target: Alpha-synuclein (Homo sapiens) (UniProt P37840); assay: Disruption of recombinant preformed alpha-synuclein (unknown origin) aggregation expressed in Escherichia coli BL21 (DE3) at 20 uM incubated for 5 days by ThT dye based inverted fluorescence microscopic analysis; details: time 5.0 day
Summary of the method: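 Preformed α-syn aggregates incubated with compound at 1:1 molar ratio at 37 °C for 5 days, without ThT, in a sealed plate, one well each. Samples then stained with ThT and imaged on an inverted fluorescence microscope through a FITC filter with constant imaging parameters.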

MEF [10] = assay: Cytotoxicity against mouse MEF cells at 10 uM incubated for 24 hrs by MTT assay; format: cell-based
Summary of the method: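 MEF cells grown in DMEM with 10% FBS and 1% penicillin-streptomycin to about 80% confluency. Cells trypsinized, plated, and left 24 h at 37 °C in humidified CO2. Compound added at 10 µM in triplicate with DMSO vehicle control, 24 h. MTT 0.5 mg/mL for 4 h in dark, formazan dissolved in DMSO, absorbance read at 570 nm. Mean ± SEM of three independent replicates.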

MEF [11] = assay: Cytotoxicity against mouse MEF cells at 10 uM incubated for 24 hrs in presence of aggregated alpha-synuclein by MTT assay; format: cell-based
Summary of the method: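 MEF cells cultured and plated as for the compound-only cytotoxicity assay. Cells treated in triplicate for 24 h with monomeric α-syn, aggregated α-syn, or α-syn aggregated in presence of compound at 1:1. Viability read by MTT (0.5 mg/mL, 4 h, 570 nm). Mean ± SEM, three replicates; Student's t-test, p<0.05.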

| Structure (SMILES) | inhibition [1] | Activity [2] | T1/2 [3] [h] | Tlag [4] [h] | Kapp [5] | solubility [6] | inhibition [7] [%] | inhibition [8] | inhibition [9] | Activity (MEF [10]) | Activity (MEF [11]) |
| --- | --- | --- | --- | --- | --- | --- | --- | --- | --- | --- | --- |
| O=C(CSc1nnc(-c2ccccc2)c(-c2ccccc2)n1)N1CCN(S(=O)(=O)c2ccc3ccccc3c2)CC1 | Active | Not Active | 30 | 16.1 | 116 10^-3/hr | Insoluble |  |  |  |  |  |
| CC(=O)Nc1ccc(S(=O)(=O)N2CCN(C(=O)CSc3nnc(-c4ccccc4)c(-c4ccccc4)n3)CC2)cc1F | Active | Not Active | 28.1 | 14.9 | 121 10^-3/hr | Insoluble | > 50 | Active | Active | Non-Toxic | Toxic |
| Cc1ccc(S(=O)(=O)N2CCN(C(=O)CSc3nnc(-c4ccccc4)c(-c4ccccc4)n3)CC2)cc1 | Active | Not Active | 29.4 | 14.1 | 118 10^-3/hr | Insoluble | < 40 |  |  |  |  |
| O=C(CSc1nnc(-c2ccccc2)c(-c2ccccc2)n1)N1CCN(S(=O)(=O)c2ccccc2[N+](=O)[O-])CC1 | Active | Not Active | 29.1 | 15.3 | 123 10^-3/hr | Insoluble | < 40 |  |  |  |  |
| CC(=O)Nc1ccc(S(=O)(=O)N2CCN(C(=O)CSc3nnc(-c4ccccc4)c(-c4ccccc4)n3)CC2)cc1 | Active | Not Active | 27.5 | 14.6 | 86.6 10^-3/hr | Insoluble | > 50 | Active | Active | Non-Toxic | Non-Toxic |
| O=C(CSc1nnc(-c2ccccc2)c(-c2ccccc2)n1)N1CCN(S(=O)(=O)c2ccc(Br)cc2)CC1 | Active | Not Active | 27 | 14.4 | 120 10^-3/hr | Insoluble | < 40 | Active | inactive | Non-Toxic | Non-Toxic |
| O=C(CSc1nnc(-c2ccccc2)c(-c2ccccc2)n1)N1CCN(S(=O)(=O)c2ccc(Cl)cc2Cl)CC1 | Active | Not Active | 30.4 | 13.9 | 122 10^-3/hr | Insoluble |  |  |  |  |  |
| O=C(CSc1nnc(-c2ccccc2)c(-c2ccccc2)n1)N1CCN(c2ccnc3cc(Cl)ccc23)CC1 | Active | Not Active | 28.2 | 15.9 | 128 10^-3/hr | Insoluble | > 50 | Active | Active | Non-Toxic | Toxic |
